Tests used:
[1] = biological target: T1, HsIYD containing 2′-deoxyFMN (Homo sapiens, UniProt Q6PHW0, DEL2-31); test: flavin fluorescence quenching titration; format: binding
T1 sequence (Q6PHW0 32-289): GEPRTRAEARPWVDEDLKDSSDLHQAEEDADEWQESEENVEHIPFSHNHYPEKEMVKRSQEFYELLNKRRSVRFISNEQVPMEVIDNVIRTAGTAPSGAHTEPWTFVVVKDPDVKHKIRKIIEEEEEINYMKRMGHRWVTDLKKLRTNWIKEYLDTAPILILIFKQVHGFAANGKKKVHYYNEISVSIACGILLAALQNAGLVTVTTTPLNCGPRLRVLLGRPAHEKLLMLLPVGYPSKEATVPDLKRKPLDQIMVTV
Outline: (§1)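 Enzyme: human IYD lacking residues 2–31 (SUMO fusion, tag removed) or T. neapolitana IYD (C-terminal His6; dithionite wash first). FMN was stripped on a Ni column with up to 1.5 M guanidinium HCl, then reloaded with 200 μM 2′-deoxyFMN for 4 h at 4 °C. Ligand was titrated into 3 μM enzyme in 100 mM potassium phosphate pH 7.4 at 25 °C. Flavin fluorescence (ex 450/em 516 nm) was read 2 min after each addition. Kd was fitted from ΔF/F0 versus total enzyme and total ligand.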

[2] = biological target: T2, TnIYD containing 2′-deoxyFMN (Thermotoga neapolitana, UniProt B9K712); test: flavin fluorescence quenching titration; format: binding
T2 sequence (B9K712 1-186): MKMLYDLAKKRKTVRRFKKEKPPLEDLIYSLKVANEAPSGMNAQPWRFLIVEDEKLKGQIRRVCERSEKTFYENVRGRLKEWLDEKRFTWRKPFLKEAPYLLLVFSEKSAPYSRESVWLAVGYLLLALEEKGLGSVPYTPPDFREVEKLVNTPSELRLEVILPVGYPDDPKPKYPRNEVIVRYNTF
Outline: as §1

Row | Kd [2] [µM] | Compound | Kd [1] [µM]
1 | – | N[C@@H](Cc1ccc(O)c(F)c1)C(=O)O [F-Tyr, 3-Fluoro-L-tyrosine] | 1500 ± 70
2 | 6.3 ± 0.7 | COc1ccc(C[C@H](N)C(=O)O)cc1I [O-Me I-Tyr] | –
